# Measurements published in ChEMBL document CHEMBL1130112, “H3-receptor antagonists: synthesis and structure-activity relationships of para- and meta-substituted 4(5)-phenyl-2-[[2-[4(5)-imidazolyl]ethyl]thio]imidazoles” (J Med Chem, 1997).
# The source made the active and inactive calls. No cut-off for these calls is given here.
# Columns and labels:
# [1] = biological target: Histamine H3 receptor (Cavia porcellus, UniProt Q9JI35); assay: Histamine H3-antagonist potency on electrically stimulated guinea pig ileum; type: functional, tissue-based; settings: read-out: pA2 (converted)
# Outline: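 Guinea pig (350–550 g) terminal ileum under 1 g load in Krebs Henseleit, 37 °C, O₂ 95%:CO₂ 5%, equilibrated ≥60 min; transmural stimulation (0.1 Hz, 1 ms, submax voltage). Compounds up to 10⁻⁶ M, 30 min, then cumulative (R)-α-methylhistamine (10⁻⁹–10⁻⁶ M) inhibiting twitch, recorded isometrically. pA₂ by Schild regression; mean ± SEM of 10–12 observations.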
# [2] = dissociation constant corresponding to the 4(5)-phenyl-2-thiomidazole; type: ADME; settings: read-out: pKa,2
# Outline: (§1)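 pH-metric titration at 25.0 ± 0.1 °C with 0.15 M KCl, samples 0.5–4 mM; for poorly water-soluble compounds, values from 15–60 wt % methanol/water with Yasuda–Shedlovsky extrapolation; refined by nonlinear least squares.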
# [3] = dissociation constant corresponding to the 4(5)-alkylimidazole; type: ADME; settings: read-out: pKa,1; outline: as §1
# [4] = biological target: Histamine H3 receptor (Rattus norvegicus, UniProt Q9QYN8); assay: Inhibition of [3H]NAMHA binding to rat brain membrane histamine H3-receptor
# [5] = LogP of the free base (neutral species).; type: physicochemical; settings: octanol/water
# Outline: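 pH-metric method: octanol/water titrations with Bjerrum plots, 0.15 M KCl ionic strength, 25.0 ± 0.1 °C, samples 0.5–4 mM; constants refined by nonlinear least squares.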
# [6] = biological target: Histamine H3 receptor (Cavia porcellus) (UniProt Q9JI35); assay: Compound was tested for H3-antagonist potency on electrically stimulated guinea pig ileum; Unsurmountable antagonism at concentration > 10^-7 M; type: functional, tissue-based
# Chain of Histamine H3 receptor (Cavia porcellus) (Q9JI35 whole entry): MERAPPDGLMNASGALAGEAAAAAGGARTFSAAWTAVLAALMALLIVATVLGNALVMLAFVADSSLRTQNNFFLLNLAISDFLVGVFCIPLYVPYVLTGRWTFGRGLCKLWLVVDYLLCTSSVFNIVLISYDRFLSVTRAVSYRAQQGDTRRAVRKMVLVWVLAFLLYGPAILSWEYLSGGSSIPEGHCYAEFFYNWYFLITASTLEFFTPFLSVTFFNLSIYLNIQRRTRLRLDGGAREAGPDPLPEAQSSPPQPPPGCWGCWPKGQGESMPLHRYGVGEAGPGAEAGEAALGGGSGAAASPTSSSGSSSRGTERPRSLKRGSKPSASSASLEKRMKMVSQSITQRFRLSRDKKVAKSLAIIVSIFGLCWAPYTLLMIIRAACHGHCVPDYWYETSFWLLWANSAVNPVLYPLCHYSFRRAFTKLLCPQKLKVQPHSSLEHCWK
# Chain of Histamine H3 receptor (Rattus norvegicus, UniProt Q9QYN8) (Q9QYN8 whole entry): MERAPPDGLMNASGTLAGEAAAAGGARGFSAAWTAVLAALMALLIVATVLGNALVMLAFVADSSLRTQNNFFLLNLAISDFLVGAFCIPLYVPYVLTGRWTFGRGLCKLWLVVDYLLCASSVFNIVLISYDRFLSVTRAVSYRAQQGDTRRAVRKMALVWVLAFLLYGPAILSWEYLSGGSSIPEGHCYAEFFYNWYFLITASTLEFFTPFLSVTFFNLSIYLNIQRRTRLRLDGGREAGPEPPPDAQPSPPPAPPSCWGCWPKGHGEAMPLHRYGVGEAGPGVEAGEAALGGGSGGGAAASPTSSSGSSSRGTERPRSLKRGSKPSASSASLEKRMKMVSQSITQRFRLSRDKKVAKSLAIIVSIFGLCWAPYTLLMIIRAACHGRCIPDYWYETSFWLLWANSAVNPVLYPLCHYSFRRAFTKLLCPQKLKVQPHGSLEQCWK
# Chain of Histamine H3 receptor (Cavia porcellus, UniProt Q9JI35) (Q9JI35 whole entry): as the sequence (Q9JI35 whole entry) above
Kb [1],pKa [2],pKa [3],Ki [4],logP [5],pA2 [6],Compound
117 nM,7.07,3.63,28.2 nM,1.4,–,NC(=O)c1ccc(-c2c[nH]c(SCCc3c[nH]cn3)n2)cc1
16.2 nM,6.94,3.13,52.5 nM,2.75,–,O=[N+]([O-])c1ccc(-c2cnc(SCCc3c[nH]cn3)[nH]2)cc1
52.5 nM,–,–,29.5 nM,–,–,CN(C)c1ccc(-c2c[nH]c(SCCc3c[nH]cn3)n2)cc1
148 nM,7.06,4.3,–,4.11,–,CCCCOc1ccc(-c2cnc(SCCc3c[nH]cn3)[nH]2)cc1
–,7.03,4.34,39.8 nM,4.09,inactive,CCCc1ccc(-c2c[nH]c(SCCc3c[nH]cn3)n2)cc1
145 nM,7.05,4.01,16.2 nM,1.61,–,NC(=O)c1cccc(-c2cnc(SCCc3c[nH]cn3)[nH]2)c1
50.1 nM,6.93,3.84,2.95 nM,3.72,–,O=S(=O)(Oc1ccc(-c2cnc(SCCc3c[nH]cn3)[nH]2)cc1)c1ccccc1

# The next lines start with the molecule.
Compound,Kb [1],pKa [2],pKa [3],Ki [4],logP [5],pA2 [6]
Clc1ccc(-c2c[nH]c(SCCc3c[nH]cn3)n2)cc1,1.35 nM,7.1,4.12,35.5 nM,3.66,–
Brc1cccc(-c2cnc(SCCc3c[nH]cn3)[nH]2)c1,7.76 nM,7.08,3.9,14.1 nM,3.76,–
O=[N+]([O-])c1cccc(-c2c[nH]c(SCCc3c[nH]cn3)n2)c1,3.47 nM,6.89,3.21,30.9 nM,2.43,–
c1ccc(-c2cnc(SCCc3c[nH]cn3)[nH]2)cc1,6.46 nM,7.07,4.28,14.1 nM,2.62,–
CCCOc1cccc(-c2c[nH]c(SCCc3c[nH]cn3)n2)c1,–,7.04,4.04,9.33 nM,3.7,inactive
